Here are results for three molecules from ChEMBL document CHEMBL3112522, “Bicyclic brominated furanones: a new class of quorum sensing modulators that inhibit bacterial biofilm formation” (Bioorg Med Chem, 2014).

Active and inactive are the calls of the source. The rule behind the calls is not given here. Bounds are passed on as bounds.

In general, inhibition refers to the relative decrease from the control value, in per cent. As usually defined, the IC50 is the concentration needed to halve the response being measured.

The nature of data set [1]: Cytotoxicity against human SK-N-SH cells assessed as cell survival at 400 uM incubated for 1 hr followed by compound washout measured after 48 hrs by CCK-8 assay relative to control. The conditions noted are these: read-out: Survival. In kind it is cell-based. The method, boiled down:
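SK-N-SH cells were grown in EMEM with 10% FBS, penicillin/streptomycin and 2.0 mM L-glutamine at 37 °C, 5% CO2. Wells were seeded at 5×10^4 cells/mL and left 24 h to adhere. Cells were exposed for 1 h in fresh medium, with DMSO-matched controls, then washed twice. After 0, 24 or 48 h recovery, CCK-8 A450 was read. Survival = (sample−medium)/(control−medium)×100.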
For orientation: Tetrazolium assays rely on reduction of a dye to a coloured formazan, in cell work by metabolically active cells.

Data set [2] relates to Pseudomonas aeruginosa. Briefly: Antibacterial activity against Pseudomonas aeruginosa PAO1 expressing green fluorescence protein assessed as inhibition of biofilm formation measured as reduction in mean thickness of biofilm at 400 uM after 24 hrs by confocal laser scanning microscopic analysis relative to control. Format: functional.
The target in data set [3] is T1, Transcriptional activator protein LasR (Pseudomonas aeruginosa (strain ATCC 15692 / PAO1 / 1C / PRS 101 / LMG12228)) (UniProt P25084).
T1 sequence (whole entry): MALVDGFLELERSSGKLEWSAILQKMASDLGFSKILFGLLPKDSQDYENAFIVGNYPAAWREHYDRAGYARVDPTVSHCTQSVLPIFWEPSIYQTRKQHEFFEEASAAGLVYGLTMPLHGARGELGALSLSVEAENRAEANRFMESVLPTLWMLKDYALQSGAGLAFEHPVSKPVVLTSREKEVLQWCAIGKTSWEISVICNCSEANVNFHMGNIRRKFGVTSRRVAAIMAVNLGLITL
Put plainly: Antagonist activity at LasR in Pseudomonas aeruginosa PAO1 expressing LasI assessed as inhibition of GFP production at 300 uM after 24 hrs by fluorescence assay relative to control.

For data set [4], the system named is Pseudomonas aeruginosa. Put plainly: Toxicity in Pseudomonas aeruginosa PAO1 assessed as planktonic growth inhibition at 400 uM after 24 hrs. In kind it is organism-based. To be noted: in vivo.
Data set [5] relates to Pseudomonas aeruginosa. Briefly: Antibacterial activity against Pseudomonas aeruginosa PAO1 expressing green fluorescence protein assessed as inhibition of biofilm formation measured as reduction in biomass at 400 uM after 24 hrs by confocal laser scanning microscopic analysis relative to control. In kind it is functional. To be noted: PAO1, 24 h.
The target in data set [6] is T1, Transcriptional activator protein LasR (Pseudomonas aeruginosa (strain ATCC 15692 / PAO1 / 1C / PRS 101 / LMG12228)). Briefly: Antagonist activity at LasR in Pseudomonas aeruginosa PAO1 expressing LasI assessed as inhibition of GFP production at 50 to 150 uM after 24 hrs by fluorescence assay.
The test system of data set [7] is Pseudomonas aeruginosa. Briefly: Antibacterial activity against Pseudomonas aeruginosa PAO1 assessed as inhibition of biofilm formation incubated for 24 hrs followed by compound-washout measured after 30 mins by crystal-violet staining-based colorimetric assay. Format: functional, organism-based. The method, boiled down:
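P. aeruginosa subcultured at OD600 0.1 in LB with compound (DMSO stock) in 96-well polystyrene plates, stationary, 37 °C, 24 h. Wells washed and dried 30 min, stained with 0.1% crystal violet for 30 min, washed, dye solubilized in 95% EtOH, A540 read. Values are (sample − medium)/(DMSO control − medium) × 100. Four replicates.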

In data set [8] the test system is Pseudomonas aeruginosa. Put plainly: Inhibition of quorum sensing system in Pseudomonas aeruginosa PAO-JP2 assessed as reduction of elastase B production after 24 hrs by congo-red staining-based assay. The method, boiled down:
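PAO-JP2 grown in PTSB at 37 °C, subcultured at OD600 0.05 with 5 µM 3-oxo-C12-HSL and 10 µM C4-HSL ± compound, shaken at 250 rpm for 24 h. Filtered supernatant (100 µL) incubated with Elastin-Congo red (4.5 mg in 900 µL Tris-HCl pH 7.2, 1 mM CaCl2) for 24 h at 37 °C, stopped with EDTA. A490 read minus bacteria-free blank, normalized to control. Four replicates.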

Data set [9] has as its target T2, HTH-type quorum-sensing regulator RhlR (Pseudomonas aeruginosa (strain ATCC 15692 / PAO1 / 1C / PRS 101 / LMG12228)) (UniProt P54292).
T2 sequence (whole entry): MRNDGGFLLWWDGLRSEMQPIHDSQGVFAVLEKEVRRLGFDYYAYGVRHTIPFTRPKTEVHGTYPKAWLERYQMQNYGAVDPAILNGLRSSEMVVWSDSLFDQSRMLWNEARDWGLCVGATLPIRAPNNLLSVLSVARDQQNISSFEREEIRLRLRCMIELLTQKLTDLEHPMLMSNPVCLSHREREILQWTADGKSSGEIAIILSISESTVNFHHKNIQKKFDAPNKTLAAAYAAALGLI
Briefly: Agonist activity at RhlR in Pseudomonas aeruginosa PAO1 expressing RhlI assessed as effect on GFP production at 50 to 300 uM after 24 hrs by fluorescence assay relative to control. The method, boiled down: (§1)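 PAO1 (prhlI-LVAgfp) grown in M9 with 300 µg/mL carbenicillin to OD600 0.1, exposed to compound at 50, 150 or 300 µM for 24 h at 37 °C with shaking at 250 rpm. Fluorescence read at ex 500/em 540 nm, M9 background subtracted, divided by OD600 and normalized to the BF-free control. Four replicates.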

The subject of the next data set is Escherichia coli. Put plainly: Antibacterial activity against Escherichia coli RP437 expressing red fluorescence protein assessed as inhibition of biofilm formation measured as reduction in surface area at 200 uM after 24 hrs by confocal laser scanning microscopic analysis. Format: functional, organism-based. The method, boiled down:
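E. coli RP437 (pRSH103, red fluorescent; grown in LB with 10 µg/mL tetracycline) formed biofilms on 316 stainless-steel coupons with 200 µM compound or 0.4% DMSO control, static, 37 °C, 24 h. Coupons rinsed three times in 0.9% NaCl, then imaged by CLSM. COMSTAT gave biomass, mean thickness and surface area from z-stacks at four locations, normalized to the BF-free control. Four replicates.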

Data set [10] addresses T2, HTH-type quorum-sensing regulator RhlR (Pseudomonas aeruginosa (strain ATCC 15692 / PAO1 / 1C / PRS 101 / LMG12228)). Put plainly: Agonist activity at RhlR in Pseudomonas aeruginosa PAO1 expressing RhlI assessed as stimulation of GFP production at 150 uM after 24 hrs by fluorescence assay relative to control. The method, boiled down: as §1
For data set [11], the target named is T1, Transcriptional activator protein LasR (Pseudomonas aeruginosa (strain ATCC 15692 / PAO1 / 1C / PRS 101 / LMG12228)). Briefly: Antagonist activity at LasR in Pseudomonas aeruginosa PAO1 expressing LasI assessed as inhibition of GFP production at 50 to 300 uM after 24 hrs by fluorescence assay relative to control.
Data set [12] concerns the target T2, HTH-type quorum-sensing regulator RhlR (Pseudomonas aeruginosa (strain ATCC 15692 / PAO1 / 1C / PRS 101 / LMG12228)). Put plainly: Agonist activity at RhlR in Pseudomonas aeruginosa PAO1 expressing RhlI assessed as stimulation of GFP production at 300 uM after 24 hrs by fluorescence assay relative to control. The method, boiled down: as §1

On to `O=C1C=C2CCCC(Br)=C2O1`, for which the viability at 1 h, 400 µM in data set [1] turned out to be 50%. The inhibition at 400 µM in the data set on Pseudomonas aeruginosa [2] (PAO1, 24 h) was determined as 60%; with Pseudomonas aeruginosa [5], 71%. For the same molecule, the inhibition in data set [3] is 78%; with Pseudomonas aeruginosa [8], “Dose-dependent effect”. Further, the Activity entry in the data set on Pseudomonas aeruginosa [4] is reported as “Non-toxic”. Also, the inhibition entry (in data set [6]; with Escherichia coli) was “Active” each time. In addition, the IC50 in the data set with Pseudomonas aeruginosa [7] is 146 µM. Also, the result in data set [9] was inactive.
Take `O=C1C=C2CCC(Br)=C2O1`: in data set [1], the viability at 1 h, 400 µM was determined as 6%. Moreover, in the data set on Pseudomonas aeruginosa [2], the inhibition entry was “inactive”. Moreover, the Activity entry in the data set on Pseudomonas aeruginosa [4] is “Non-toxic”; in [10], 82.6%; in data set [12], 165%. Moreover, the inhibition at 400 µM in the data set on Pseudomonas aeruginosa [5] is 53%. Also, the 50% inhibitory concentration (IC50) with Pseudomonas aeruginosa [7] was more than 400 µM. The inhibition result (in data set [11]; in the data set with Escherichia coli) was “Active” in each case.
Regarding `O=C1C=C2CCCCC(Br)=C2O1`, in [1], the viability at 1 h, 400 µM worked out at 13%. Also, the inhibition in data set [3] was determined as 69%. The Activity entry with Pseudomonas aeruginosa [4] was “Non-toxic”. In addition, the inhibition at 400 µM in the data set on Pseudomonas aeruginosa [5] turned out to be 50%. The inhibition entry (in data set [6]; in the data set with Escherichia coli) was “Active” in each case. The IC50 in the data set on Pseudomonas aeruginosa [7] came out at 140 µM. Moreover, the result in [9] was inactive.
